Where “and” joins values, the source holds several entries; their conditions need not be identical. Equal values may be shown once.

Broadly, the IC50 is the midpoint of a concentration-inhibition curve.

The target in assay [1] is aromatase. To be noted: cited from earlier work; for aromatase inhibition of naturally occurring isoflavones (in words): literature background.
Assay [2] deals with T1, recombinant human aromatase (CYP19) (Homo sapiens, UniProt P11511).
T1 sequence (P11511 1-503): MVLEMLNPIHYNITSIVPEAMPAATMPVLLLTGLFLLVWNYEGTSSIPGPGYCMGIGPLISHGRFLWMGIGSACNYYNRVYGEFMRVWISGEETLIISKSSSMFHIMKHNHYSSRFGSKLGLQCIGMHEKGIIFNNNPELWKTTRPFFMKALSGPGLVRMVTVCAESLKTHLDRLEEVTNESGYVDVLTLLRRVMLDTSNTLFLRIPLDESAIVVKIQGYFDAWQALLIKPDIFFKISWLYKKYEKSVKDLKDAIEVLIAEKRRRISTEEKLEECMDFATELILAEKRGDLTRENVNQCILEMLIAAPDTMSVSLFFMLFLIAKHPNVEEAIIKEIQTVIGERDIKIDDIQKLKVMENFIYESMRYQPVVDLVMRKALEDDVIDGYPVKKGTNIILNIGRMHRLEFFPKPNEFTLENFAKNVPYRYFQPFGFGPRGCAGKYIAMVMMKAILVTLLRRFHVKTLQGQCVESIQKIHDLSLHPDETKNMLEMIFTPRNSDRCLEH
Kind of assay: Fluorescence-based aromatase activity assay. The format is biochemical. To be noted: for increase in inhibition potency compared to model compound 1a: ratio of aromatase IC50 values versus 1a; for aromatase inhibition (in words): recombinant human aromatase, fluorescence assay. A digest of the protocol: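 Baculovirus/insect-cell-expressed human aromatase with P450 reductase; 3-fold serial dilutions from acetonitrile stocks, preincubated 10 min at 37 °C with NADPH-regenerating cofactor mix (pH 7.5). Enzyme/MFC solution (pH 7.4) was added, then 30 min at 37 °C, Tris stop, fluorescence ex 409/em 530 nm. Interfering compounds: DBF substrate, 2 h, NaOH stop.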

On to `O=C1c2ccccc2OCC1c1ccc(O)c(O)c1` (stereo not shown) [3′,4′-dihydroxyisoflavanone], for which, in assay [1] (aromatase, isoflavanone compounds, ref 20b), the half-maximal inhibitory concentration (IC50) was 200 µM and ≥ 200 µM.

As to `O=C1c2ccccc2OCC1c1ccc(Oc2ccccc2)cc1` (stereo not shown) [Compound 1h, 3-(4-Phenoxyphenyl)chroman-4-one], the “increase in inhibition potency compared to model compound 1a” value (“increase in inhibition potency” below) in assay [2] turned out to be 12 fold.

As to `O=C1c2ccccc2OCC1c1ccc(-c2ccccc2)cc1` (stereo not shown) [Compound 1i, 3-(Biphenyl-4-yl)chroman-4-one], the “aromatase inhibition (in words)” value in assay [2] is given as “no significant inhibition”. Take `O=C1c2ccccc2OCC1c1cc2ccccc2c2ccccc12` (stereo not shown) [Compound 1j, 3-(Phenanthren-9-yl)chroman-4-one]: in assay [2], the “aromatase inhibition (in words)” value is “no significant inhibition”.

Regarding `COc1cc(OC)cc(C2COc3ccccc3C2=O)c1` (stereo not shown) [Compound 2g, 3-(3,5-Dimethoxyphenyl)chroman-4-one], the “increase in inhibition potency” value in assay [2] is “threefold”.

Regarding `O=C1c2ccccc2OCC1c1ccsc1` (stereo not shown) [Compound 3a, 3-(Thiophen-3-yl)chroman-4-one], the “aromatase inhibition (in words)” value in assay [2] was “did not exhibit a significant increase in potency”. Regarding `O=C1c2ccccc2OCC1c1cccnc1` (stereo not shown) [Compound 3b, 3-(Pyridin-3-yl)chroman-4-one], the “increase in inhibition potency” value in assay [2] is reported as “fivefold”. As to `O=C1c2cc(Cl)ccc2OCC1c1ccccc1` (stereo not shown) [Compound 4b, 6-Chloro-3-phenylchroman-4-one], the “aromatase inhibition (in words)” value in assay [2] is “Enhanced inhibitory effects”. Still for that read-out and setting: the entry for `CC(C)(C)c1ccc2c(c1)C(=O)C(c1ccccc1)CO2` (stereo not shown) [Compound 4d, 6-tert-Butyl-3-phenylchroman-4-one] is “reduced the binding affinity”. For the compound `O=c1c(-c2ccc(O)cc2)coc2cc(O)ccc12` [daidzein], the “aromatase inhibition of naturally occurring isoflavones (in words)” value in assay [1] is “either inactive or weak inhibitors”.

As to `O=c1c(-c2ccc(O)cc2)coc2cc(O)cc(O)c12` [genistein], the “aromatase inhibition of naturally occurring isoflavones (in words)” value in assay [1] was “either inactive or weak inhibitors”. Regarding `COc1cc2c(=O)c(-c3ccc(O)cc3)coc2cc1O` [glycitein], the “aromatase inhibition of naturally occurring isoflavones (in words)” value in assay [1] is “either inactive or weak inhibitors”. For `O=c1c(-c2ccccc2)coc2ccccc12` [isoflavone, 3-phenylbenzopyrone], in assay [1] (ref 20b), the “aromatase inhibition of scaffold (in words)” value is “inactive”.
